The text below walks through data of ChEMBL document CHEMBL1139892 (J Nat Prod, 2007).

In brackets after ≈: the same amount, converted by molar mass. Where a name gives a salt, the structure may show the parent alone.

The subject of assay [1] is Mycobacterium tuberculosis. In words: Antimycobacterial activity against Mycobacterium tuberculosis H37Ra by microplate Alamar Blue assay. It counts as functional. In short, it runs like this: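 M. tuberculosis H37Ra grown in Middlebrook 7H9 broth; growth read colorimetrically with Alamar Blue in microplates and reported as MIC; isoniazid and kanamycin sulfate included as reference drugs.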
For orientation: Alamar Blue is a resazurin reagent that responds to reducing activity.

Another assay has as its system Plasmodium falciparum. Briefly: Antimalarial activity against multidrug-resistant Plasmodium falciparum K1 by micro culture radioisotope technique. Format: functional, organism-based.
The test system of another assay is Candida albicans. In words: Antifungal activity against Candida albicans by colorimetric method. Format: functional, organism-based.
The target in assay [2] is Prostaglandin G/H synthase 1 (Homo sapiens, UniProt P23219). In words: Inhibition of COX1 by radioimmunoassay method.
Sequence of Prostaglandin G/H synthase 1 (P23219 whole entry): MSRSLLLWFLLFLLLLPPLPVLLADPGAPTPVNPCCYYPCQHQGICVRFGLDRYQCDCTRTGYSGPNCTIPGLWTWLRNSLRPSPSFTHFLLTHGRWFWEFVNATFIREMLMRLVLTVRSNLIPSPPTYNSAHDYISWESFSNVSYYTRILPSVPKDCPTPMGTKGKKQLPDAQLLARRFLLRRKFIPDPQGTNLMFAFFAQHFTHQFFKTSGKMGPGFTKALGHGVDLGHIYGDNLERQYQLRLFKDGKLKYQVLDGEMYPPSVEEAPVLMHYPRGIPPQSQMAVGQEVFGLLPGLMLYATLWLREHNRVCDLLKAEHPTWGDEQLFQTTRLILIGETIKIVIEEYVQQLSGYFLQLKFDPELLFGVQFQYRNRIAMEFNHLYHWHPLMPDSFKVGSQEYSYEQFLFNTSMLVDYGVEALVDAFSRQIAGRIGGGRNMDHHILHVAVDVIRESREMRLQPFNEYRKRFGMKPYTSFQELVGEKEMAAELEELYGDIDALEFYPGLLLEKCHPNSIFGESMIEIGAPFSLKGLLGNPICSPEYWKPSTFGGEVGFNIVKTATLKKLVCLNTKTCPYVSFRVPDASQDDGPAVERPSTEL
The target of assay [3] is T1, Prostaglandin G/H synthase 2 (Homo sapiens, UniProt P35354).
T1 sequence (P35354 whole entry): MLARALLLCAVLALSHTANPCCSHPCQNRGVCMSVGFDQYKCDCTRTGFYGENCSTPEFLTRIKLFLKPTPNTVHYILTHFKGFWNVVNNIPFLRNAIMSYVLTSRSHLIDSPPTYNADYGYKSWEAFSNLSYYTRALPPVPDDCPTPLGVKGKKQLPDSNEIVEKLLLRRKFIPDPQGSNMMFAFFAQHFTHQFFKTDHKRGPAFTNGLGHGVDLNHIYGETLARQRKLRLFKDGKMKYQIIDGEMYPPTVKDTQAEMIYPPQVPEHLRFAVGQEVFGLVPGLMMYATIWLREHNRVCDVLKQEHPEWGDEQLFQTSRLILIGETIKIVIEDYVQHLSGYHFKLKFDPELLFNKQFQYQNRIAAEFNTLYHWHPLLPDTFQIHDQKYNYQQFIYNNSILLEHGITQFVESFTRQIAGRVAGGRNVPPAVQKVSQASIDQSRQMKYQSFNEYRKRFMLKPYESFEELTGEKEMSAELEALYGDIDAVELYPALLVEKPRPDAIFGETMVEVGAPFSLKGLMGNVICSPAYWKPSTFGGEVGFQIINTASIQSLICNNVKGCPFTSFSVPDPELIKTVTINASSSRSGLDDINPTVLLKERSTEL
Briefly: Inhibition of COX2 by radioimmunoassay method.

In another assay the test system is KB. In words: Cytotoxicity against KB cells by colorimetric method. Format: cell-based. Conditions: Homo sapiens. Put shortly: (§1)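 KB and BC cells were tested by the colorimetric method of Skehan and co-workers, with ellipticine as the reference compound.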
Assay [4] can be described thus: Cytotoxicity against BC cells by colorimetric method. Format: cell-based. The following applies: Homo sapiens. Put shortly: as §1

On to `COc1c(C)c(OC)c2c(c1O)CCc1c(O)cccc1O2` [BAUHINOXEPIN E], for which it took 331 µM (≈ 100 µg/mL) to inhibit growth in assay [1] (MIC). The IC50 (commonly the point on the concentration scale where inhibition reaches its midpoint) in the assay with Plasmodium falciparum is greater than 66.2 µM; in the assay with Candida albicans, greater than 166 µM; in assay [2], greater than 33.1 µM; in assay [3], greater than 33.1 µM; in the assay with KB, greater than 66.2 µM; in assay [4], greater than 66.2 µM.
Regarding `COC1=CC(=O)C2=C(CCc3ccccc3O2)C1=O` [BAUHINOXEPIN J], 24.4 µM (≈ 6.25 µg/mL) was the least that counted as inhibitory in assay [1] (MIC). Moreover, the IC50 with Plasmodium falciparum was 5.8 µM; in the assay on Candida albicans, greater than 195 µM; with KB, 10.5 µM; in assay [4] it was 12.1 µM.
For `COc1cc2c(c(O)c1C)Oc1cccc(O)c1CC2` [BAUHINOXEPIN C], the MIC – broadly, the least concentration at which growth counts as inhibited – in assay [1] was found to be 184 µM (≈ 50 µg/mL). For the same compound, the IC50 is greater than 73.5 µM with Plasmodium falciparum, 79.4 µM in the assay with Candida albicans, 44.8 µM with KB and 32.3 µM in assay [4].
In turn, `C[C@H]1[C@@H](O)O[C@@H]2O[C@@]3(C)CC[C@H]4[C@H](C)CC[C@@H]1[C@@]24OO3` [ARTENIMOL] registered an IC50 in the assay on Plasmodium falciparum of 0.0042 µM.
In the case of `COc1c(C)c(O)cc2c1Oc1ccccc1C(O)C2` (configuration not stated) [BAUHINOXEPIN G], the MIC in assay [1] came to 91.9 µM (≈ 25 µg/mL). Also, the IC50 was greater than 73.5 µM in the assay with Plasmodium falciparum, greater than 184 µM in the assay on Candida albicans, greater than 73.5 µM in the assay with KB and greater than 73.5 µM in assay [4].
The compound `Cc1c(O)cc2c(c1O)C(=O)C[C@@H](c1ccccc1)O2` had an MIC in assay [1] greater than 741 µM. The IC50 is greater than 74 µM in the assay with Plasmodium falciparum, greater than 185 µM with Candida albicans, greater than 74 µM with KB and greater than 74 µM in assay [4].
As to `Oc1cc(O)cc(CCc2ccccc2)c1` [DIHYDROPINOSYLVIN], it took 117 µM (≈ 25 µg/mL) to inhibit growth in assay [1] (MIC). The IC50 was greater than 93.4 µM with Plasmodium falciparum; greater than 234 µM in the assay with Candida albicans; greater than 46.7 µM in assay [2]; greater than 46.7 µM in assay [3]; greater than 93.4 µM with KB; greater than 93.4 µM in assay [4].
Take `COc1c(O)c(C)c(OC)c2c1CCc1c(O)cccc1O2` [BAUHINOXEPIN F]: in assay [1], the MIC was found to be 662 µM (≈ 200 µg/mL). For the same compound, the IC50 was greater than 66.2 µM in the assay with Plasmodium falciparum; 77.8 µM in the assay with Candida albicans; greater than 33.1 µM in assay [2]; 6.9 µM in assay [3]; 29.4 µM with KB; 27.4 µM in assay [4].
In the case of `COc1cc(O)cc(CCc2ccccc2)c1`, the lowest concentration to inhibit growth in assay [1] (MIC) was 219 µM (≈ 50 µg/mL). Besides, the half-maximal inhibitory concentration (IC50) in the assay on Plasmodium falciparum was greater than 87.7 µM; in the assay on Candida albicans, 68.4 µM; in the assay on KB, 51.7 µM; in assay [4], 72.3 µM.
`COc1cc(CCc2ccccc2O)cc(O)c1C` [BAUHINOL E]: the MIC in assay [1] was determined as 194 µM (≈ 50 µg/mL). The IC50 in the assay on Plasmodium falciparum is greater than 77.5 µM; with Candida albicans it was greater than 194 µM; in the assay on KB it was greater than 77.5 µM; in assay [4], greater than 77.5 µM.
For the compound `NC[C@H]1O[C@H](O[C@H]2[C@H](O)[C@@H](O[C@H]3O[C@H](CO)[C@@H](O)[C@H](N)[C@H]3O)[C@H](N)C[C@@H]2N)[C@H](O)[C@@H](O)[C@@H]1O` [KANAMYCIN SULFATE], the MIC in assay [1] came out at 3.43 µM.
In assay [1], `Cc1c(O)c(C)c2c(c1O)C(=O)C[C@@H](c1ccccc1)O2` [DEMETHOXYMATTEUCINOL] had an MIC greater than 704 µM. For the same compound, the IC50 is 9.5 µM with Plasmodium falciparum, greater than 176 µM with Candida albicans, greater than 70.4 µM with KB and greater than 70.4 µM in assay [4].
For `Cc1c2ccncc2c(C)c2c1[nH]c1ccccc12` [ELLIPTECINE], the values for the IC50 (in the assay on KB; in assay [4]) were 5.3 µM and 6.1 µM, respectively.
Compound `COc1cc(CCc2ccccc2O)cc(OC)c1` had an MIC in assay [1] of 194 µM (≈ 50 µg/mL). Moreover, the IC50 with Plasmodium falciparum is greater than 77.5 µM; with Candida albicans, 49.6 µM; with KB, greater than 77.5 µM; in assay [4], greater than 77.5 µM.
As to `COC1=C(C)C(=O)C2=C(CCc3c(O)cccc3O2)C1=O` [BAUHINOXEPIN H], the MIC in assay [1] was determined as 87.4 µM (≈ 25 µg/mL). The IC50 with Candida albicans is greater than 175 µM; in assay [2], greater than 34.9 µM; in assay [3], greater than 34.9 µM; in the assay on KB, 15.7 µM; in assay [4], 11.5 µM.
The compound `COC1=C(C)C(=O)C2=C(CCc3cc(O)ccc3O2)C1=O` [BAUHINOXEPIN I] displayed a minimum inhibitory concentration (MIC) in assay [1] of 175 µM (≈ 50 µg/mL). The 50% inhibitory concentration (IC50) was 10.5 µM in the assay with Plasmodium falciparum; greater than 175 µM in the assay with Candida albicans; greater than 34.9 µM in assay [2]; 10.1 µM in assay [3]; 38.8 µM with KB; 41.9 µM in assay [4].
The compound `COc1cc(O)cc(CCc2ccccc2O)c1` [BATATASIN IV] came in with an MIC in assay [1] of 205 µM (≈ 50 µg/mL). In addition, the IC50 was greater than 81.8 µM in the assay on Plasmodium falciparum; greater than 205 µM with Candida albicans; greater than 40.9 µM in assay [2]; greater than 40.9 µM in assay [3]; greater than 81.8 µM in the assay on KB; greater than 81.8 µM in assay [4].
On to `C[C@@H]1[C@H](O)[C@@H](C)/C=C/C=C/C=C/C=C/C=C/C=C/C=C/[C@H](O[C@@H]2O[C@H](C)[C@@H](O)[C@H](N)[C@@H]2O)C[C@@H]2O[C@](O)(C[C@@H](O)C[C@@H](O)[C@H](O)CC[C@@H](O)C[C@@H](O)CC(=O)O[C@H]1C)C[C@H](O)[C@H]2C(=O)O` [AMPHOTERICIN B], for which inhibition with Candida albicans was half-maximal at 0.04 µM (IC50).
As for `NNC(=O)c1ccncc1` [ISONIAZID], 0.29 µM (≈ 0.0398 µg/mL) was the least that counted as inhibitory in assay [1] (MIC).
`COc1cc(CCc2ccccc2O)c(O)c(OC)c1` yielded a minimum inhibitory concentration (MIC) in assay [1] of 91.2 µM (≈ 25 µg/mL). Besides, the IC50 in the assay on Plasmodium falciparum was greater than 72.9 µM; in the assay on Candida albicans, greater than 182 µM; with KB it was greater than 72.9 µM; in assay [4] it was greater than 72.9 µM.
Compound `COc1cc(OC)c(O)c([C@@H]2Cc3ccccc3O2)c1` [BAUHIBENZOFURIN A] gave an MIC in assay [1] of 368 µM (≈ 100 µg/mL). In addition, the IC50 in the assay on Plasmodium falciparum was greater than 73.5 µM; in the assay with Candida albicans, 130 µM; with KB, greater than 73.5 µM; in assay [4], greater than 73.5 µM.
For `COc1c(C)c(O)cc2c1Oc1cccc(O)c1CC2` [BAUHINOXEPIN D], the MIC in assay [1] was found to be 184 µM (≈ 50 µg/mL). Moreover, the IC50 with Plasmodium falciparum is greater than 73.5 µM; in the assay on Candida albicans, greater than 184 µM; in the assay with KB, 41.5 µM; in assay [4], 45.5 µM.
